An excerpt weighted towards active compounds, which were near 3.7% of everything screened.
ERAP1 inh: blocks human ERAP1 aminopeptidase activity; Q9NZ08; recombinant ERAP1, Leu-AMC fluorescence, 60 min; inhibition, % at 10.7 µM; 340,000 tested, 0.15% active; AID 652197;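 active = mean replicate inhibition of at least 30%, or all replicates individually reaching that 30% level; inactive = mean below 30% and not every replicate reaching it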
DENV2 CPE rescue: inhibitors of DENV2 cytopathic effect; DENV2-infected cells, cytopathic effect rescue, plate reader; CPE inhibition, % at 9.99 µM; 350,000 tested, 1.7% active; AID 651640; in the data active = CPE inhibition above about 20%, passing the limit was not always enough; inconclusive = no clear call, values can overlap the other calls; tested in BHK-21 cells
CFTR F508del cor: correctors of CFTR F508del function in bronchial epithelial cells | CFBE cells, YFP halide quenching; stimulated with forskolin plus potentiator P3; % fluorescence drop versus neutral controls | activity (quench increase), % at 7.58 µM | 350,000 tested, 0.36% active;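 active = mean added fluorescence quench of at least 8% versus neutral control, with both replicates also reaching 8%; inconclusive = only one of the mean or replicate conditions met; inactive = mean below 8% and not both replicates reaching 8%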;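 note: cells transiently co-express mutant CFTR-F508del with the halide-sensitive YFP; corrector assay measuring rescue of mutant channel to the surface after 24 h compound exposure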
E-selectin induc: E-selectin induction on HUVECs | HUVEC E-selectin immunofluorescence imaging; normalized: neutral wells 0, TNF-alpha wells 100 | 260,000 tested, 0.37% active | P16581 | activation, % at 7.58 µM;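 active = mean E-selectin-positive cell signal at least 10% of the positive control, reached in at least 60% of replicates, without over 20% cell loss; inconclusive = no rule given, readout overlaps actives, possibly toxicity-flagged; inactive = the rest, including those meeting only one limit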
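Material: HUVEC primary endothelial cells; Amount: 3,000 cells per well; Dosing: single concentration; Medium: EGM-2 growth medium on 0.1% gelatin-coated wells; Read-out basis: percent E-selectin-positive cells; Signal: immunofluorescence imaging; Control set: TNF-alpha, DMSO.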
FGF22 binding: shifts melting point of recombinant human FGF22 | AID 651658 | activity (Tm shift, normalised), % at 9.99 µM | recombinant FGF22 thermal shift, SYPRO orange fluorescence; percent of sucrose octasulfate shift, DMSO zero | 340,000 tested, 1.5% active;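 active = mean Tm shift, scaled 0 neutral to 100 positive control, at about 1.3% or above, every replicate too, limit read from the data; inconclusive = no clear call, values can overlap the other calls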
Target sequence (Q9HCT0 whole entry, looked up): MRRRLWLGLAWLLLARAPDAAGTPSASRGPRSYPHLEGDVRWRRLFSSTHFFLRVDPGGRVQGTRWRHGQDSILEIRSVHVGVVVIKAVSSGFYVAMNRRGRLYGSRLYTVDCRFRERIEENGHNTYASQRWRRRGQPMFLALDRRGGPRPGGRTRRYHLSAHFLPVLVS
Each line names hits and unclear results; the compound was inactive in the other large screens.

COc1ccc(S(=O)(=O)Nc2ccc3c(c2)C(=O)N([C@@H](C)CO)C[C@H](C)[C@H](CN(C)S(=O)(=O)c2ccc(Cl)cc2)O3)cc1	E-selectin induc 59 (no result: ERAP1 inh)
COc1cccc(NC(=O)CN(C)C(=O)Cc2ccc3c(c2)OCCO3)c1	DENV2 CPE rescue 41.7
CN1[C@@H]2c3ccc(-c4cccc(F)c4)c(=O)n3C[C@@H]2[C@@H](CO)[C@@H]1C(=O)NC1CCCCC1	none (no result: FGF22 binding)
CCCS(=O)(=O)NC(=O)C1(C)CCN(C(=O)c2cc(F)ccc2C)C1 (configuration not stated)	none
C[C@H](O)C#Cc1cnc2c(c1)C(=O)N([C@H](C)CO)C[C@@H](C)[C@@H](CN(C)C(=O)c1ccncc1)O2	none
COc1ccccc1NC(=O)N[C@@H]1CC[C@H](CCNS(=O)(=O)c2ccc(C)cc2)O[C@@H]1CO	none (no result: FGF22 binding)
C[C@@H]1CN([C@@H](C)CO)C(=O)c2cc(-c3cncnc3)cnc2O[C@@H]1CN(C)C(=O)Nc1ccc2c(c1)OCO2	none
O=C(NC1CCCC1)c1ccc(CSc2nc3ccncc3n2Cc2ccc(F)cc2)cc1	none
O=C(NCc1cccc(F)c1)Nc1nnc([C@H]2C[C@H](O)[C@@H](CO)O2)s1	DENV2 CPE rescue 31
C/C(=N\NC(=O)c1c([N+](=O)[O-])c(C)nn1C)c1ccc(NC(=O)C2CCCC2)cc1	none (no result: E-selectin induc)
CCc1ccc(C(=O)NNC(=O)CCN2CCN(Cc3ccccc3)CC2)cc1	none
C[C@H](CO)N1C[C@H](C)[C@H](CN(C)C(=O)CCCN(C)C)OCCCC[C@H](C)Oc2ccc(NC(=O)c3ccccc3)cc2C1=O	none
COc1ccc(/C=C2\SC(=S)NC2=O)cc1OS(=O)(=O)c1ccc(NC(C)=O)cc1	none
Cc1ccc(CNC(=O)[C@H](C)N2C(=O)N3CCc4c([nH]c5ccccc45)[C@@]3(C)C2=O)cc1	DENV2 CPE rescue 35 (no result: E-selectin induc)
COc1ccccc1NC(=O)N1CCCCN2[C@H](CO)[C@H](c3ccc(C#Cc4ccccc4)cc3)[C@@H]2C1	DENV2 CPE rescue 25
CCOC(=O)C1(Cc2ccccc2)CCN(Cc2csc(C(C)=O)c2)CC1	FGF22 binding 43.8
c1ccn(-c2ccc(-c3ccn[nH]3)cc2)c1	none (no result: DENV2 CPE rescue)
Cc1ccc(C)n1-c1ccc(-c2ccn[nH]2)cc1	FGF22 binding 43
O=[N+]([O-])c1ccccc1S(=O)(=O)Nc1ccc(-c2ccc3nncn3n2)cc1	none
CC(C)CC#Cc1ccc2c(c1)O[C@H](CN(C)C(=O)Cc1ccncc1)[C@@H](C)CN([C@H](C)CO)S2(=O)=O	none (no result: FGF22 binding)
Cc1ccccc1CSc1ccc(-c2ccc3c(c2)OCO3)nn1	DENV2 CPE rescue 52 (no result: E-selectin induc)
O=C(C[C@H]1C[C@@H]2c3cc(NS(=O)(=O)c4ccc(F)cc4)ccc3O[C@@H]2[C@H](CO)O1)NCc1ccccc1F	none (no result: FGF22 binding)
CNc1nc(Oc2cccc(NC(C)=O)c2)c2sccc2n1	DENV2 CPE rescue 53
COc1ccc(S(=O)(=O)Nc2ccc3c(c2)C(=O)N([C@@H](C)CO)C[C@@H](C)[C@H](CN(C)S(=O)(=O)c2ccc(Cl)cc2)O3)cc1	DENV2 CPE rescue 85 (no result: ERAP1 inh)
Cn1ccs/c1=N\C(=O)Nc1cccc(Cl)c1	FGF22 binding 43 (no result: E-selectin induc)
O=C(C[C@H]1CC[C@H](NC(=O)c2ccncc2)[C@@H](CO)O1)NCC1CC1	none
CC(C)CNC(=O)C1(C)CCCN1C(=O)c1cncc(Br)c1 (configuration not stated)	DENV2 CPE rescue 26.3
COc1cc(/C=C(/C#N)C(=O)NCc2ccccc2)cc(OC)c1OC	DENV2 CPE rescue 67.3 (no result: E-selectin induc)
CN(CC(=O)Nc1c(Cl)cccc1Cl)CC(=O)N(C)C1(C#N)CCCCC1	DENV2 CPE rescue inconclusive, FGF22 binding 43
O=C1CNC[C@H]2[C@@H](c3ccc(-c4ccccc4F)cc3)[C@H](CO)N12	none (no result: FGF22 binding)
CCSc1nc2sc3c(c2c(=O)n1CC)CCC3	DENV2 CPE rescue 40 (no result: E-selectin induc)
COc1ccccc1N1CCN(C(=O)CN2C(=O)c3ccccc3C2=O)CC1	none (no result: E-selectin induc)
COc1ccc(S(=O)(=O)N(C)C[C@@H]2Oc3ccc(NC(=O)Nc4ccc(F)cc4)cc3CC(=O)N([C@H](C)CO)C[C@H]2C)cc1	none (no result: ERAP1 inh)
CC(C)(C)c1ccc(C(=O)OCC(=O)N2CCC(c3ccccc3)=N2)cc1	FGF22 binding 30
C[C@H]1CN([C@@H](C)CO)C(=O)c2cc(-c3ccccc3)cnc2O[C@@H]1CN(C)C(=O)C1CCCCC1	DENV2 CPE rescue 47
O=C(Nc1ccc2c(c1)OCO2)N1[C@@H]2CNC[C@H]1C2c1ccc(-c2ccncc2)cc1 (some centres not stated)	none (no result: FGF22 binding)
Cc1ccc2nc(-c3cccc(Br)c3)c(Cc3ccsc3)n2c1	DENV2 CPE rescue 24.4
C/C=C/c1ccc2c(c1)O[C@@H](CN(C)C(=O)Nc1ccc(C(F)(F)F)cc1)[C@@H](C)CN([C@H](C)CO)S2(=O)=O	FGF22 binding 1.4
C[C@H](CO)N1C[C@H](C)[C@H](CN(C)C(=O)Nc2ccc(C(F)(F)F)cc2)Oc2c(NC(=O)Nc3ccc4c(c3)OCO4)cccc2C1=O	none
O=C(Nc1cc(F)ccc1F)N1CCCCN2[C@H](CO)[C@H](c3ccc(-c4ccccc4)cc3)[C@@H]2C1	none
CS(=O)(=O)N1[C@H](CO)[C@@H](c2ccccc2)[C@@H]1C#N	none
C[C@@H]1CCCCO[C@H](CN(C)C(=O)C2CCCCC2)[C@H](C)CN([C@@H](C)CO)C(=O)c2cc(NC(=O)CCCN(C)C)ccc2O1	none (no result: ERAP1 inh)
COc1ccc(-c2cnc3c(c2)C(=O)N([C@H](C)CO)C[C@H](C)[C@H](CN(C)Cc2cccc(C)c2)O3)cc1	none (no result: ERAP1 inh, DENV2 CPE rescue, FGF22 binding)
Cc1cc(/C=C/C(=O)O)c(C)n1-c1ccc(Cl)cc1	none
C[C@@H]1CCCCO[C@H](CN(C)C)[C@H](C)CN([C@@H](C)CO)C(=O)c2cc(NC(=O)c3ccncc3)ccc2O1	none (no result: ERAP1 inh, DENV2 CPE rescue, FGF22 binding)
CC(C)NC(=O)N1CCCCN2[C@@H](CO)[C@@H](c3ccc(C#CC4CC4)cc3)[C@@H]2C1	DENV2 CPE rescue 39.9
